{"source": "ChEMBL document CHEMBL4732104", "about": "“Discovery of bardoxolone derivatives as novel orally active necroptosis inhibitors” (Eur J Med Chem, 2021)", "key": {"HT-29 [1]": {"test_system": "HT-29", "experiment": "Anti-necroptotic activity in human HT-29 cells assessed as inhibition of TNFalpha/SM-164/Z-VAD-fmk (TSZ)-induced necroptosis by measuring increase in cell viability measured after 12 hrs by celltiter-glo luminescent cell viability assay", "type": "functional, cell-based", "details": "for EC50: HT-29, 12 h", "procedure,_shortened": "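HT-29 cells pretreated with test agent across a concentration range, then TNF-α (20 ng/mL), Smac mimetic (10 nM) and z-VAD-fmk (20 μM) for 12–16 h. CellTiter-Glo viability. EC50 ± SD from at least three independent experiments.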"}, "L929": {"test_system": "L929", "experiment": "Anti-necroptotic activity in mouse L929 cells assessed as inhibition of TNFalpha/Z-VAD-fmk (TZ)-induced necroptosis by measuring increase in cell viability measured after 12 hrs by celltiter-glo luminescent cell viability assay", "type": "functional, cell-based", "details": "L929, 12 h", "procedure,_shortened": "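Mouse L929 fibroblasts pretreated with test agent, then mouse TNF-α (20 ng/mL) plus z-VAD-fmk (20 μM). Incubation stated as 4 h in table footnote and 12 h in figure legend. CellTiter-Glo viability. EC50 ± SD from at least three independent repeats.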"}, "HT-29 [2]": {"test_system": "HT-29", "experiment": "Anti-necroptotic activity in human HT-29 cells assessed as inhibition of TNFalpha/SM-164/Z-VAD-fmk (TSZ)-induced necroptosis by measuring increase in cell viability at 10 uM measured after 12 hrs by celltiter-glo luminescent cell viability assay", "type": "functional, cell-based", "procedure,_shortened": "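HT-29 cells in DMEM with 10% FBS at 37 °C, 5% CO2. Test agents at 10 μM, then TSZ stimulation for 12 h. Viability read by CellTiter-Glo luminescence.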"}, "HT-29 [3]": {"test_system": "HT-29", "experiment": "Anti-necroptotic activity in human HT-29 cells assessed as inhibition of TNFalpha/SM-164/Z-VAD-fmk (TSZ)-induced necroptosis by measuring cell viability at 10 uM preincubated for 30 mins followed by TSZ stimulation and measured after 16 hrs by celltiter-glo luminescent cell viability assay relative to control", "type": "functional", "details": "time 16.5 hrs", "procedure,_shortened": "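HT-29 cells in DMEM with 10% FBS, 37 °C, 5% CO2. Compound pretreatment 30 min, then TNF-α 20 ng/mL, Smac mimetic and z-VAD-fmk 20 μM for 16 h. Viability by CellTiter-Glo luminescence, normalised to untreated control cells.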"}, "HT-29 [4]": {"test_system": "HT-29", "experiment": "Protection against TNFalpha/SM-164 (TS)-induced apoptosis in human HT-29 cells assessed as increase in cell viability at 0.08 to 10 uM measured after 20 hrs by celltiter-glo luminescent cell viability assay", "type": "functional, cell-based", "details": "dose 0.08-10 µM", "procedure,_shortened": "(§1)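 HT-29 apoptosis induced by TNF-α 20 ng/mL plus Smac mimetic (20 h), or by TNF-α plus cycloheximide (24 h), with graded compound concentrations. Viability read by CellTiter-Glo luminescence; means ± S.D. of three independent experiments.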"}, "HT-29 [5]": {"test_system": "HT-29", "experiment": "Anti-necroptotic activity in human HT-29 cells assessed as inhibition of TNFalpha/SM-164/Z-VAD-fmk (TSZ)-induced necroptosis by measuring reduction in plasma membrane rupture at 5 uM preincubated for 30 mins followed by TSZ stimulation and measured after 12 hrs by phase contrast microscopic analysis", "type": "functional, cell-based", "details": "time 12.5 hrs", "procedure,_shortened": "(§2)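 HT-29 cells pretreated with DMSO or compound, then stimulated with TNF-α, Smac mimetic and z-VAD-fmk for 12 h. Necrotic morphology (swelling, membrane rupture) viewed by phase contrast microscopy at 200×.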"}, "HT-29 [6]": {"test_system": "HT-29", "experiment": "Anti-necroptotic activity in human HT-29 cells assessed as inhibition of TNFalpha/SM-164/Z-VAD-fmk (TSZ)-induced necroptosis by measuring reduction in cell swelling at 5 uM preincubated for 30 mins followed by TSZ stimulation and measured after 12 hrs by phase contrast microscopic analysis", "type": "functional, cell-based", "details": "time 12.5 hrs", "procedure,_shortened": "as §2"}, "HT-29 [7]": {"test_system": "HT-29", "experiment": "Cytotoxicity against human HT-29 cells assessed as reduction in cell viability at 10 uM by MTT assay", "type": "cell-based", "details": "ht-29, 10 µM"}, "HT-29 [8]": {"test_system": "HT-29", "experiment": "Anti-necroptotic activity in human HT-29 cells assessed as inhibition of TNFalpha/cycloheximide/Z-VAD-fmk (TCZ)-induced necroptosis by measuring increase in cell viability measured after 16 hrs by celltiter-glo luminescent cell viability assay", "type": "functional, cell-based"}, "HT-29 [9]": {"test_system": "HT-29", "experiment": "Protection against TNFalpha/cycloheximide (TC)-induced apoptosis in human HT-29 cells assessed as increase in cell viability at 0.08 to 10 uM measured after 24 hrs by celltiter-glo luminescent cell viability assay", "type": "functional, cell-based", "details": "dose 0.08-10 µM", "procedure,_shortened": "as §1"}, "Rattus norvegicus": {"test_system": "Rattus norvegicus", "experiment": "Neuroprotective activity in middle cerebral artery occlusion-induced Sprague-Dawley rat model of ischemia-reperfusion injury assessed as reduction in cerebral infarct volume at 1 mg/kg by TTC staining based microscopic analysis relative to control", "type": "functional", "set-up": "scale not given: the % may be the effect or the level left"}}, "note": "Activity calls are given as the source filed them. The rule behind the calls is not given here.", "data": [{"smiles": "CC1(C)CC[C@]2(C(=O)O)CC[C@]3(C)C(=CC[C@@H]4[C@@]5(C)CC[C@H](O)C(C)(C)[C@@H]5CC[C@]43C)[C@@H]2C1", "note": "[OLEANOLIC_ACID]", "values": [{"measurement": "EC50", "setting": "HT-29 [1]", "result": "> 10000", "unit": "nM"}]}, {"smiles": "CC1(C)CC[C@]2(C(=O)n3cnc(-c4ccccn4)c3)CC[C@]3(C)[C@H](C(=O)C=C4[C@@]5(C)C=C(C#N)C(=O)C(C)(C)[C@@H]5CC[C@]43C)[C@@H]2C1", "values": [{"measurement": "EC50", "setting": "L929", "result": 610, "unit": "nM"}, {"measurement": "EC50", "setting": "HT-29 [1]", "result": 290, "unit": "nM"}]}, {"smiles": "CC1(C)CC[C@]2(C(=O)O)[C@H](O)C[C@]3(C)C(=CC[C@@H]4[C@@]5(C)CC[C@H](O)C(C)(C)[C@@H]5CC[C@]43C)[C@@H]2C1", "values": [{"measurement": "EC50", "setting": "HT-29 [1]", "result": "> 10000", "unit": "nM"}]}, {"smiles": "COC(=O)/C=C/C(=O)OC", "values": [{"measurement": "inhibition", "setting": "HT-29 [2]", "result": "inactive"}]}, {"smiles": "CC1(C)CC[C@]2(C(=O)N[C@H]3CCCc4ccccc43)CC[C@]3(C)[C@H](C(=O)C=C4[C@@]5(C)C=C(C#N)C(=O)C(C)(C)[C@@H]5CC[C@]43C)[C@@H]2C1", "values": [{"measurement": "EC50", "setting": "L929", "result": 620, "unit": "nM"}, {"measurement": "EC50", "setting": "HT-29 [1]", "result": 1810, "unit": "nM"}]}, {"smiles": "CC1(C)CC[C@]2(NC(=O)C(C)(F)F)CC[C@]3(C)[C@H](C(=O)C=C4[C@@]5(C)C=C(C#N)C(=O)C(C)(C)[C@@H]5CC[C@]43C)[C@@H]2C1", "note": "[OMAVELOXOLONE]", "values": [{"measurement": "EC50", "setting": "L929", "result": 5250, "unit": "nM"}, {"measurement": "EC50", "setting": "HT-29 [1]", "result": 1410, "unit": "nM"}]}, {"smiles": "CCNC(=O)[C@]12CCC(C)(C)C[C@H]1[C@H]1C(=O)C=C3[C@@]4(C)C=C(C#N)C(=O)C(C)(C)[C@@H]4CC[C@@]3(C)[C@]1(C)CC2", "values": [{"measurement": "EC50", "setting": "L929", "result": 4150, "unit": "nM"}, {"measurement": "EC50", "setting": "HT-29 [1]", "result": 1380, "unit": "nM"}]}, {"smiles": "CC1(C)CC[C@]2(C(=O)NCCNC(=O)OC(C)(C)C)CC[C@]3(C)[C@H](C(=O)C=C4[C@@]5(C)C=C(C#N)C(=O)C(C)(C)[C@@H]5CC[C@]43C)[C@@H]2C1", "values": [{"measurement": "EC50", "setting": "L929", "result": 1480, "unit": "nM"}, {"measurement": "EC50", "setting": "HT-29 [1]", "result": 2810, "unit": "nM"}]}, {"smiles": "CC1(C)CC[C@]2(C(=O)N[C@@H]3CCCc4ccccc43)CC[C@]3(C)[C@H](C(=O)C=C4[C@@]5(C)C=C(C#N)C(=O)C(C)(C)[C@@H]5CC[C@]43C)[C@@H]2C1", "values": [{"measurement": "EC50", "setting": "L929", "result": 820, "unit": "nM"}, {"measurement": "EC50", "setting": "HT-29 [1]", "result": 1910, "unit": "nM"}]}, {"smiles": "Cc1ccc(Nc2nccc(N(C)c3ccc4c(C)n(C)nc4c3)n2)cc1S(N)(=O)=O", "note": "[PAZOPANIB]", "values": [{"measurement": "Activity", "setting": "HT-29 [3]", "result": ">80", "unit": "%"}]}, {"smiles": "CC1(C)CC[C@]2(C(=O)O)CC[C@]3(C)[C@H](C(=O)C=C4[C@@]5(C)C=C(C#N)C(=O)C(C)(C)[C@@H]5CC[C@]43C)[C@@H]2C1", "note": "[BARDOXOLONE]", "values": [{"measurement": "Activity", "setting": "HT-29 [4]", "result": "inactive"}, {"measurement": "Activity", "setting": "HT-29 [5]", "result": "Active"}, {"measurement": "Activity", "setting": "HT-29 [6]", "result": "Active"}, {"measurement": "EC50", "setting": "L929", "result": "> 10000", "unit": "nM"}, {"measurement": "inhibition", "setting": "HT-29 [1]", "result": "Dose-dependent effect"}, {"measurement": "EC50", "setting": "HT-29 [1]", "result": 1300, "unit": "nM"}, {"measurement": "Activity", "setting": "HT-29 [7]", "result": "Toxic"}, {"measurement": "inhibition", "setting": "HT-29 [8]", "result": "Dose-dependent effect"}, {"measurement": "Activity", "setting": "HT-29 [9]", "result": "inactive"}, {"measurement": "Activity", "setting": "HT-29 [3]", "result": ">100", "unit": "%"}]}, {"smiles": "CC1(C)CC[C@]2(C(=O)NCc3ccccc3)CC[C@]3(C)[C@H](C(=O)C=C4[C@@]5(C)C=C(C#N)C(=O)C(C)(C)[C@@H]5CC[C@]43C)[C@@H]2C1", "values": [{"measurement": "EC50", "setting": "L929", "result": 1030, "unit": "nM"}, {"measurement": "EC50", "setting": "HT-29 [1]", "result": 1630, "unit": "nM"}]}, {"smiles": "CC(C)c1cc(C(=O)N2Cc3ccc(CN4CCN(C)CC4)cc3C2)c(O)cc1O", "values": [{"measurement": "inhibition", "setting": "HT-29 [2]", "result": "Active"}]}, {"smiles": "COC(=O)[C@@]12OC[C@]34[C@H]([C@@H](O)[C@@H]1O)[C@@]1(C)CC(=O)C(O)=C(C)[C@@H]1C[C@H]3OC(=O)[C@H](OC(=O)C=C(C)C)[C@@H]24", "values": [{"measurement": "inhibition", "setting": "HT-29 [2]", "result": "inactive"}]}, {"smiles": "COC(=O)[C@]12CCC(C)(C)C[C@H]1[C@H]1C(=O)C=C3[C@@]4(C)C=C(C#N)C(=O)C(C)(C)[C@@H]4CC[C@@]3(C)[C@]1(C)CC2", "note": "[BARDOXOLONE METHYL]", "values": [{"measurement": "EC50", "setting": "L929", "result": "> 10000", "unit": "nM"}, {"measurement": "EC50", "setting": "HT-29 [1]", "result": 4340, "unit": "nM"}]}, {"smiles": "C=CCNC1=C2C[C@@H](C)C[C@H](OC)[C@H](O)[C@@H](C)/C=C(\\C)[C@H](OC(N)=O)[C@@H](OC)/C=C\\C=C(/C)C(=O)NC(=CC1=O)C2=O", "values": [{"measurement": "inhibition", "setting": "HT-29 [2]", "result": "Active"}]}, {"smiles": "CC1(C)CC[C@]2(C(=O)n3ccnc3)CC[C@]3(C)[C@H](C(=O)C=C4[C@@]5(C)C=C(C#N)C(=O)C(C)(C)[C@@H]5CC[C@]43C)[C@@H]2C1", "values": [{"measurement": "EC50", "setting": "L929", "result": 1460, "unit": "nM"}, {"measurement": "EC50", "setting": "HT-29 [1]", "result": 2100, "unit": "nM"}]}, {"smiles": "CC1(C)CC[C@]2(C(=O)NC3CCCCC3)CC[C@]3(C)[C@H](C(=O)C=C4[C@@]5(C)C=C(C#N)C(=O)C(C)(C)[C@@H]5CC[C@]43C)[C@@H]2C1", "values": [{"measurement": "EC50", "setting": "L929", "result": "> 10000", "unit": "nM"}, {"measurement": "EC50", "setting": "HT-29 [1]", "result": 1300, "unit": "nM"}]}, {"smiles": "COCCOC(=O)C1=C(C)NC(C)=C(C(=O)OC(C)C)C1c1cccc([N+](=O)[O-])c1", "note": "(stereo not drawn) [NIMODIPINE]", "values": [{"measurement": "Activity", "setting": "Rattus norvegicus", "result": 26.8, "unit": "%"}]}]}
